Measurements: ChEMBL document CHEMBL3228026, “Inhibition of gastric acid secretion by 1,8-naphthyridin-2(1H)-ones” (J Med Chem, 1979)
Active and inactive are the calls of the source.

Assays:
[1] = molecular target: Histamine H2 receptor (Rattus norvegicus, UniProt P25102); test: Antagonist activity at histamine H2 receptor in Charles River rat assessed as inhibition of histamine-mediated electrically stimulated uterine contraction
Method in brief: (§1)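 Uteri taken from female rats (150–200 g) primed with diethylstilbesterol (0.16 mg/rat) 16–20 h before sacrifice. Single horns were held in McEwen's solution at 34 °C under 95% O2–5% CO2. They were stimulated electrically every 50 s for 10 s with maximal current and 60 Hz trains of 1-ms pulses, and the block of the histamine response was scored. Footnote cutoff: under 30% reduction with test compound at 20 µg/mL.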

[2] = test system: Canis familiaris; test: Antisecretory activity in Beagle dog assessed as inhibition of gastrin tetrapeptide-stimulated gastric acid secretion at 20 mg/kg, po administered 1 hr prior to gastrin tetrapeptide challenge measured every 30 mins for 90 mins relative to placebo control; assay type: functional; conditions: Canis lupus familiaris, Stomach
Method in brief: (§2)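 Conscious female beagles (7–10 kg) with a chronic gastric fistula received compound through the gastric cannula, called oral. Gastric output was collected over three 30-min periods (90 min) after the stimulant. Titratable acid in an aliquot was titrated to pH 7 with 0.01 N NaOH using a glass-calomel electrode. The value is the maximal % drop in acid concentration against a placebo trial in the same dog, with SE where more than two animals.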

[3] = test system: Canis familiaris; test: Antisecretory activity in Beagle dog assessed as inhibition of histamine-stimulated gastric acid secretion at 40 mg/kg, po administered 1 hr prior to histamine challenge measured every 30 mins for 90 mins relative to placebo control; assay type: functional, organism-based; parameters: dose 40 mg/kg; conditions: Canis lupus familiaris, Stomach; method in brief: as §2
[4] = molecular target: Histamine H2 receptor (Cavia porcellus) (UniProt P47747); test: Antagonist activity at histamine H2 receptor in Hartley guinea pig atrium assessed as ratio of histamine concentration required in control to that required in presence of compound to increase atrium rate by 50 beats/min at 10 ug/mL; conditions: Cardiac atrium
Chain of Histamine H2 receptor (Cavia porcellus) (P47747 whole entry): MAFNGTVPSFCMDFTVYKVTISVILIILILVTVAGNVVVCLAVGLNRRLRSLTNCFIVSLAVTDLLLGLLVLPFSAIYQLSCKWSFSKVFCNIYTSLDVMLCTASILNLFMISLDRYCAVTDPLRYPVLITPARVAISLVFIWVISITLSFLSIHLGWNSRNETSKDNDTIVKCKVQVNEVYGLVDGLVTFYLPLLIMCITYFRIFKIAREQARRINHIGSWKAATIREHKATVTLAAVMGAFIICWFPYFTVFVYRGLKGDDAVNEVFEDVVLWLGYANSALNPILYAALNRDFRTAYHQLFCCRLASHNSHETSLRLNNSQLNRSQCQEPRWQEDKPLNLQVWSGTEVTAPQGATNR
Method in brief: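 Spontaneously beating Hartley guinea pig atria were dissected free of other myocardium and held in McEwen's solution on a transducer. Rate was counted from the tracing. Histamine was given at increasing concentrations (0.05–3.2 µg/mL) with placebo or with inhibitor at 10 µg/mL. The value is the ratio of histamine concentration needed to raise rate by 50 beats/min in the placebo trial to that needed with compound.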

[5] = molecular target: Histamine H2 receptor (Rattus norvegicus) (UniProt P25102); test: Antagonist activity at histamine H2 receptor in Charles River rat assessed as inhibition of histamine-mediated electrically stimulated uterine contraction at 20 ug/mL relative to histamine-treated placebo; method in brief: as §1
Chain of Histamine H2 receptor (Rattus norvegicus) (P25102 whole entry): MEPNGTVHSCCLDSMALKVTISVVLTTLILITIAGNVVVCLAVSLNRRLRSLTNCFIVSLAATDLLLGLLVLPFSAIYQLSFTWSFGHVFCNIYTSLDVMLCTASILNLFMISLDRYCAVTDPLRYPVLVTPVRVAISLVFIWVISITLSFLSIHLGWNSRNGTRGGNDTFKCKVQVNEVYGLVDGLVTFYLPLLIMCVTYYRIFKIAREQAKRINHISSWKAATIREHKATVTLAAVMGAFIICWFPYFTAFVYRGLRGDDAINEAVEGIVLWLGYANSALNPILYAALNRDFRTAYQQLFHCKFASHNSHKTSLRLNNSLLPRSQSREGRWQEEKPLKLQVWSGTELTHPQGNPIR

[6] = test system: Canis familiaris; test: Antisecretory activity in Beagle dog assessed as inhibition of histamine-stimulated gastric acid secretion at 20 mg/kg, po administered 1 hr prior to histamine challenge measured every 30 mins for 90 mins relative to placebo control; assay type: functional; conditions: Canis lupus familiaris, Stomach; method in brief: as §2
[7] = test system: Canis familiaris; test: Antisecretory activity in Beagle dog assessed as inhibition of gastrin tetrapeptide-stimulated gastric acid secretion at 40 mg/kg, po administered 1 hr prior to gastrin tetrapeptide challenge measured every 30 mins for 90 mins relative to placebo control; assay type: functional, organism-based; parameters: dose 40 mg/kg; conditions: Canis lupus familiaris, Stomach; method in brief: as §2

Chain of Histamine H2 receptor (P25102 whole entry): as above

Cc1cc(C(F)(F)F)nc2c1ccc(=O)n2CCN(C)C
EC50 [1]: 5.35 µM | inhibition in vivo at 20 mg/kg [2]: 34% | inhibition [3]: inactive

Cc1cc(Cl)nc2c1ccc(=O)n2CCN(C)C
EC50 [1]: 34.7 µM | inhibition in vivo at 20 mg/kg [2]: < 25% | inhibition [3]: inactive

Cc1cc(C)c2c(n1)N(CCN(C)C)C(=O)CC2
EC50 [1]: 19.4 µM | Ratio [4]: 0.013 | inhibition in vivo at 20 mg/kg [2]: < 25% | inhibition [3]: inactive

Cc1cc(C)c2ccc(=O)n(CCN(C3CCCCC3)C3CCCCC3)c2n1
inhibition [5]: < 30% | inhibition in vivo at 20 mg/kg [2]: < 25% | inhibition [3]: inactive

Cc1cc(C)c2ccc(=O)n(CCN(C)C)c2n1
EC50 [1]: 16 µM | Ratio [4]: 0.18 | inhibition in vivo at 20 mg/kg [2]: 40% | inhibition [3]: inactive

CNC(=S)NCCSCc1[nH]cnc1C [METIAMIDE]
Ratio [4]: 0.003 | inhibition in vivo at 20 mg/kg [2]: 76% | inhibition in vivo at 20 mg/kg [6]: 46%

Cc1nc2c(ccc(=O)n2CCN(C)C)c(C)c1C
EC50 [1]: 48.2 µM | inhibition in vivo at 20 mg/kg [2]: 61% | inhibition [3]: inactive

CN(C)CCn1c(=O)ccc2c(C(F)(F)F)cc(C(F)(F)F)nc21
inhibition [5]: < 30% | inhibition in vivo at 20 mg/kg [2]: 32% | inhibition [3]: inactive

Cc1cc(C)c2ccc(=O)n(CCN3C(C)(C)CCCC3(C)C)c2n1
inhibition [5]: < 30% | inhibition in vivo at 20 mg/kg [2]: < 25% | inhibition [3]: inactive

Cc1cc(C)c2ccc(=O)n(CCCN(C)C)c2n1
inhibition [5]: < 30% | inhibition in vivo at 20 mg/kg [2]: 31% | inhibition [3]: inactive

CCc1ccc2ccc(=O)n(CCN(C)C)c2n1
EC50 [1]: 3.22 µM | inhibition in vivo at 20 mg/kg [2]: < 25% | inhibition [3]: inactive

CN(C)CCn1c(=O)ccc2cccnc21
inhibition [5]: < 30% | Ratio [4]: 0.54 | inhibition in vivo at 20 mg/kg [2]: 59% | inhibition [3]: inactive

CC(C)Cc1ccc2ccc(=O)n(CCN(C)C)c2n1
EC50 [1]: 0.585 µM | Ratio [4]: 0.21 | inhibition in vivo at 20 mg/kg [2]: < 25% | inhibition [3]: inactive

Cc1cc(C)c2ccc(=O)n(CCCCN(C)C)c2n1
inhibition [5]: < 30% | inhibition in vivo at 20 mg/kg [2]: < 25% | inhibition [3]: inactive

Cc1cc(C)c2c(n1)N(CCN(C)C)CCC2
EC50 [1]: 4.33 µM | inhibition [7]: inactive | inhibition [3]: inactive

CC(C)c1ccc2ccc(=O)n(CCN(C)C)c2n1
EC50 [1]: 2.31 µM | inhibition in vivo at 20 mg/kg [2]: < 25% | inhibition [3]: inactive

Cc1cc(C)c2ccc(=O)n(CC[N+](C)(C)C)c2n1
inhibition [5]: < 30% | inhibition in vivo at 20 mg/kg [2]: < 25% | inhibition [3]: inactive

COc1cc(C)c2ccc(=O)n(CCN(C)C)c2n1
EC50 [1]: 26.8 µM | inhibition in vivo at 20 mg/kg [2]: 27% | inhibition [3]: inactive

Cc1cc(C)c2ccc(=O)n(CCN3CCCCC3)c2n1
EC50 [1]: 10.7 µM | inhibition in vivo at 20 mg/kg [2]: 40% | inhibition [3]: inactive

CCCCN(CCCC)CCn1c(=O)ccc2c(C)cc(C)nc21
EC50 [1]: 5.46 µM | inhibition in vivo at 20 mg/kg [2]: 33% | inhibition [3]: inactive

CNCCn1c(=O)ccc2c(C)cc(C)nc21
EC50 [1]: 91.2 µM | inhibition in vivo at 20 mg/kg [2]: < 25% | inhibition [3]: inactive

CCc1cc(CC)c2ccc(=O)n(CCN(C)C)c2n1
EC50 [1]: 19 µM | inhibition in vivo at 20 mg/kg [2]: < 25% | inhibition [3]: inactive

Cc1cc(C)c2ccc(=O)n(CCN(C(C)C)C(C)C)c2n1
EC50 [1]: 4.78 µM | Ratio [4]: 0.011 | inhibition in vivo at 20 mg/kg [2]: 57% | inhibition [3]: inactive

C/N=C(\S)NCCSCc1[nH]cnc1C [METIAMIDE]
EC50 [1]: 1.15 µM

Cc1cc(C)c2ccc(=S)n(CCN(C)C)c2n1
EC50 [1]: 14 µM | inhibition in vivo at 20 mg/kg [2]: 41% | inhibition [3]: inactive

Cc1cc(C)c2ccc(=O)n(CCN)c2n1
EC50 [1]: 156 µM | inhibition in vivo at 20 mg/kg [2]: < 25% | inhibition [3]: inactive

Cc1ccnc2c1ccc(=O)n2CCN(C)C
inhibition [5]: < 30% | inhibition in vivo at 20 mg/kg [2]: 58% | inhibition [3]: inactive

Cc1cc(C(F)(F)F)c2ccc(=O)n(CCN(C)C)c2n1
inhibition [5]: < 30% | inhibition in vivo at 20 mg/kg [2]: 52% | inhibition [3]: inactive

Cc1ccc2ccc(=O)n(CCN(C)C)c2n1
EC50 [1]: 9.43 µM | inhibition in vivo at 20 mg/kg [2]: < 25% | inhibition [3]: inactive

Cc1cc(C)c2ccc(=O)n(CC(C)(C)N(C)C)c2n1
EC50 [1]: 38 µM | inhibition in vivo at 20 mg/kg [2]: 38% | inhibition [3]: inactive

Cc1cnc2c(ccc(=O)n2CCN(C)C)c1
inhibition [5]: < 30% | inhibition in vivo at 20 mg/kg [2]: 58% | inhibition [3]: inactive

CCn1c(=O)ccc2c(C)cc(C)nc21
inhibition [5]: < 30% | inhibition in vivo at 20 mg/kg [2]: < 25% | inhibition [3]: inactive

CCN(CC)CCn1c(=O)ccc2c(C)cc(C)nc21
EC50 [1]: 4.1 µM | inhibition in vivo at 20 mg/kg [2]: < 25% | inhibition [3]: inactive

CN(C)CCn1c(=O)ccc2ccccc21
inhibition [5]: < 30% | inhibition in vivo at 20 mg/kg [2]: < 25% | inhibition [3]: inactive

CC(C)N(CCn1c(=O)ccc2cccnc21)C(C)C
EC50 [1]: 76.5 µM | inhibition in vivo at 20 mg/kg [2]: 51% | inhibition [3]: inactive
